Assay outcomes as filed in PubChem BioAssay.
HTRA1 inh – inhibitors of human serine peptidase HTRA1. Q92743. recombinant HTRA1, FP-rhodamine activity-based probe, fluorescence polarization. inhibition, % at 5.96 µM. 340,000 tested, 0.5% active; in the data active = inhibition above about 36%;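 note: 0% = enzyme with DMSO and 100% = wells lacking enzyme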
Target sequence (Q92743 whole entry, looked up): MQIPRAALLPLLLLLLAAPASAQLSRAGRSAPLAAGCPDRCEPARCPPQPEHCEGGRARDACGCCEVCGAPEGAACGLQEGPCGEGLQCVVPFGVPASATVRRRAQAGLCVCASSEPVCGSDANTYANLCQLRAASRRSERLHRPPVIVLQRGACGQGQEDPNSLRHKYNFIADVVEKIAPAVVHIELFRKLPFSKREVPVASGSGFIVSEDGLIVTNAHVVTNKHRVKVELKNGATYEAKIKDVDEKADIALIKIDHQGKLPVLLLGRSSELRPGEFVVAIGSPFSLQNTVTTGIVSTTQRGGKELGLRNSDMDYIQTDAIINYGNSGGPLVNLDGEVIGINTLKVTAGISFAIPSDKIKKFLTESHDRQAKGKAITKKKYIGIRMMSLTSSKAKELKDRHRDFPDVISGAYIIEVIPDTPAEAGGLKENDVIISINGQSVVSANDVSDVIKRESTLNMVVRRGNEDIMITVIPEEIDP
LEDGF integ inh – blocks HIV-1 LEDGF/p75-dependent DNA integration | TR-FRET IN-LEDGF/p75 DNA integration, Eu/Cy5 | inhibition, % at 3.7 µM | 370,000 tested, 0.64% active | AID 743269;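 active = inhibition above the screen-wide mean plus 3 SD, cut at about 13% in these data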;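 note: signal is the Cy5 over europium emission ratio at 671 and 618 nm; 0% = plate median of compound wells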
ABHD4 inh – inhibitors of mouse ABHD4 | Q8VD66 | purified mABHD4, FP-Rh probe fluorescence polarization | inhibition, % at 8.92 µM | 370,000 tested, 0.54% active;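 active = inhibition exceeding the mean over every tested compound plus 3 SD, cut at about 30% in these data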;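 note: 0% = plate median of compound wells and 100% = S159A mutant with DMSO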
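Test system: mouse ABHD4 enzyme, wild type. Reagent: FP-Rh fluorescent activity-based probe, added after compound pre-incubation. Timing: pre-incubation 45 min, probe exposure 60 min, at 25 °C. Technique: FP readout, ex 525 nm / em 598 nm. Benchmarks: high control S159A mutant with DMSO, low control median of compound wells.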
TDP2 absorb – blocks human TDP2 phosphodiesterase activity | inhibition, % at 12.8 µM | 370,000 tested, 0.34% active | O95551 | recombinant TDP2, T5PNP hydrolysis, p-nitrophenol absorbance 415 nm | AID 720702;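 active = inhibition above the mean of all tested compounds plus 3 SD, set per campaign, cut at about 25% in these data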;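 note: 0% = DMSO with enzyme and 100% = buffer with substrate but no TDP2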
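Test system: Human TDP2 enzyme | Reagent: 5 mM T5PNP | Compound dosing: 12.8 µM single point, 1% DMSO | Incubation: Enzyme reaction with compound for 2 h at 37 °C | Technique: p-Nitrophenol epi absorbance | Read-out: % inhibition relative to enzyme-containing and enzyme-free wells | Benchmarks: High control without enzyme, low control DMSO plus TDP2 | Replicates: Singlicate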
SIAE inh – human SIAE inhibition, primary screen; Q9HAT2; SIAE FP-Rh probe binding, fluorescence polarization; inhibition, % at 9.66 µM; 370,000 tested, 0.69% active; AID 1053197;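 active = inhibition above a cutoff: mean of compounds within the control limits plus 3 SD of those, cut at about 17% in these data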;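 note: 0% = plate median of compound wells and 100% = probe without SIAE protein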
TCR CD3 inh – inhibitors of human TCR-CD3 interaction; TAMRA-labeled TCR probe fluorescence, biochemical; inhibition, % at 9.4 µM; 360,000 tested, 0.37% active; AID 651800; in the data active = inhibition above about 19%;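 note: recombinant mutant TCR 2C K166C tagged with TAMRA read by polarization; 0% = receptor in buffer alone and 100% = receptor with positive control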
mABHD4 conf – ABHD4 (mouse) inhibition, FP confirmation; purified mABHD4, FP-Rh probe fluorescence polarization; 1,800 tested, 55% active; shares compounds with ABHD4 inh; inhibition, % at 8.92 µM;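 active = mean inhibition across replicates above the hit cutoff set in the primary screen, cut at about 30% in these data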;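 note: 0% = wild-type ABHD4 with DMSO and 100% = catalytically dead S159A mutant with DMSO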
* = called active by the depositor; . = no result given; ! = repeats disagree. Only some compounds are listed: those with a hit (about 2.2% of all), similar ones and a draw of the others.

SMILES	HTRA1 inh	LEDGF integ inh	ABHD4 inh	TDP2 absorb	SIAE inh	TCR CD3 inh	mABHD4 conf
C[C@@H]1CN([C@@H](C)CO)C(=O)c2cccc(NC(=O)Nc3cccc4ccccc34)c2O[C@H]1CN(C)S(=O)(=O)c1ccc2c(c1)OCCO2	.	2.0	-16.8	-0.3	-5.4	.	.
CCOP(=O)(NC(c1ccccc1)c1nc2ccccc2[nH]c1=O)OCC (configuration not stated)	-1.6	2.8	4.3	-3.5	-6.9	9.2	.
Cc1c(C)n2c(SCC(=O)NC3CCCCC3)nnc2[nH]c1=O	6.0	-0.5	30.6*	-5.8	-2.1	-3.7	4.6
O=[N+]([O-])c1cccc(/C=N/Nc2nc(NCc3ccccc3)nc(N3CCOCC3)n2)c1	1.0	1.1	46.7*	3.1	2.0	11.9	-9.7
CCC(CC)CN1CCC(CN2C(=S)NC[C@@H]2Cc2ccccc2)CC1	.	2.3	-5.5	0.3	2.3	-3.4	.
COc1cc(/C=N/NC(=S)NC2CC3C=CC2C3)cc(OC)c1OC (configuration not stated)	.	-1.7	29.7*	-14.0	12.1	-6.7	37.8*
Cc1ccc(NS(=O)(=O)c2ccc(Cl)c(N=Nc3c(O)[nH]c(=O)[nH]c3=O)c2)cc1Cl	0.8	1.5	31.0*	-5.0	5.4	-0.5	48.3*
CC(C)C[C@@H]1COc2cc(Br)ccc2S(=O)(=O)N1Cc1cn(CC2CCCCC2)nn1	.	-3.2	-0.4	3.6	-2.7	.	.
CCOc1cc2c(c3c1C(c1ccccc1)N(S(=O)(=O)c1ccc(C)cc1)C3)C(=O)C=CC2=O (configuration not stated)	.	4.2	48.0*	6.7	5.4	0.4	59.9*
CC(C)(C)c1ccc(C(O)c2ncc(-c3cccc(F)c3)[nH]2)cc1 (configuration not stated)	.	-1.1	-5.5	0.4	-4.5	-1.1	.
COc1cc(C(=O)N2CCC(N3CCCCCC3)CC2)cc(OC)c1OC	12.6	1.4	6.3	1.4	-0.1	3.6	.
CSc1ccc(C=NNc2ccc(S(=O)(=O)Nc3ccccc3C(=O)O)cc2[N+](=O)[O-])cc1	16.0	1.9	32.2*	0.3	12.0	-1.2	77.5*
CCC[C@H]1[C@@H](NC(=O)c2ccc(N(C)C)cc2)CC[C@@]23CCCN2C(=O)CCC[C@@H]13	.	4.7	4.1	0.1	3.8	.	.
CCN(CC)c1ccc2cc(C(N)=O)c(=O)oc2c1	9.7	2.7	41.4*	-6.4	10.1	10.9	4.4
Clc1ccc(C2Nc3cccc4cccc(c34)N2)cc1Cl	20.8	7.2	13.8	-7.6	5.0	-6.1	.
O=C(C1CCC1)N1CCc2cc(S(=O)(=O)C3CCN(Cc4ccc(F)cc4)CC3)ccc21	.	5.1	0.4	-1.3	-0.5	.	.
Oc1ccc2ccccc2c1N=Nc1ccccn1	14.1	4.7	49.9*	-3.9	1.8	1.1	53.2*
COc1ccccc1N1CCN(CCCCOc2ccc(C)cc2C)CC1	2.6	1.4	30.5*	6.2	-3.0	-5.2	17.0
CCC[C@@H](CN1CCC[C@H]1CN1C(N)=NC[C@H]1CC(C)C)N1C[C@@H](Cc2ccccc2)N(CCCC2CCCC2)C1=N	-5.5	-2.6	34.1*	-7.4	15.0	2.0	26.2
CCC[C@@H](CN1CCC[C@H]1CN1C(N)=NC[C@H]1CC(C)C)N1C[C@@H]([C@H](C)CC)N(CCc2ccc(Cl)c(Cl)c2)C1=N	-1.0	-0.5	38.2*	-9.2	6.1	-2.5	34.1*
O=C(N[C@H](Cc1ccccc1)C(=O)NCc1ccc(OC(F)(F)F)cc1)[C@H]1O[C@@H](n2ccc(=O)[nH]c2=O)[C@H](O)[C@@H]1O	.	-1.6	3.6	-1.1	10.3	-3.4	.
CC1CCN(c2ccc(C(=O)O)cc2NS(=O)(=O)c2ccc(Cl)s2)CC1	.	-3.7	37.7*	4.5	5.9	.	43.8*
COCCn1c(=O)[nH]c2cc(C(=O)Nc3nnc(C)s3)ccc21	8.4	0.6	-0.1	-2.9	-4.8	0.3	.
COc1ccc(C(=O)NCc2nnc(SCC(=O)N3CCC(C)CC3)o2)cc1	-4.6	0.9	-0.9	13.9	0.7	4.1	.
CC1CCN(c2ccc(C(=O)O)cc2NS(=O)(=O)c2ccc(Br)cc2)CC1	-9.6	2.9	39.4*	-11.8	7.4	-3.3	31.0*
SMILES	HTRA1 inh	LEDGF integ inh	ABHD4 inh	TDP2 absorb	SIAE inh	TCR CD3 inh	mABHD4 conf
Cc1cc(NS(=O)(=O)c2ccc(NC(=O)CSc3nnc(-c4ccccn4)n3Cc3ccco3)cc2)nc(C)n1	.	-1.1	0.6	-0.8	1.0	.	.
CCOC(=O)c1c(C)n(-c2ccc(C)cc2)c2c(C(C(C)=O)C(=O)O)c(Br)c(O)c(O)c12 (configuration not stated)	34.4	1.7	41.4*	0.6	-1.8	0.6	30.6*
CCN(CC)c1ccc(C(=C2C=CC(=[N+](CC)CC)C=C2)c2ccccc2)cc1	19.9	1.1	71.0*	8.7	13.1	5.1	102.7*
CCOC(=O)c1c(C)oc2c1c(CN1CCN(C(=O)OCC)CC1)c(O)c1ccccc12	-5.8	-5.0	31.3*	-1.1	12.1	7.3	39.0*
CCC(NC(=O)CCc1c(C)c2cc3c4c(oc3cc2oc1=O)CCCC4)C(=O)O (configuration not stated)	-5.1	-3.4	-4.7	-2.8	-0.9	1.9	.
CC(C)C[C@@H]1COc2cc(Br)ccc2S(=O)(=O)N1Cc1cn(Cc2ccc(F)cc2)nn1	.	1.4	-3.9	-0.1	-1.0	.	.
CC1=NN(C(N)=S)C(=O)C1N=Nc1c(Br)cc(Br)cc1Br (configuration not stated)	33.3	-9.7	30.1*	1.4	4.5	-2.7	57.0*
COc1ccc(NC(=O)c2ccccc2NC(=O)NC2CCCCC2)cc1	-8.0	2.0	46.8*	0.1	-7.9	6.0	-6.8
Cc1cc(NCc2ccccn2)n2ncc(-c3ccccc3)c2n1	12.0	0.2	45.2*	7.0	0.5	-7.6	46.6*
CCOC(=O)CCCCC(=O)c1[nH]c(=O)[nH]c1CSc1nc2ccccc2[nH]1	22.0	7.0	5.7	7.3	2.7	-0.4	.
CCOC(=O)[C@H]1[C@H]2COc3cc(OC)ccc3[C@@H]2N2C(=O)c3cc(F)c(F)cc3NC(=O)[C@@]12C	-20.8	-0.2	-8.4	3.1	-2.4	1.3	.
CN1c2ccsc2/C(=N/Nc2ccccc2)CS1(=O)=O	32.7	-1.1	31.9*	3.0	5.2	-3.8	4.8
COCc1cn(-c2cccc(-c3noc4c3C(=O)N(CC(=O)N3CCOCC3)CC4)c2)nn1	.	-1.0	32.2*	3.2	0.3	.	4.9
C=CCn1c(=O)[nH]c(=O)c2c(N)c(C(=O)c3ccc(OC)cc3)sc21	-8.9	0.1	-6.5	-15.2	-6.0	5.4	.
CCCCCN1CCCCC(NC(=O)C2CCCCC2)C1=O (configuration not stated)	.	-2.6	3.6	4.0	2.6	.	.
O=C(O)c1ccc(NC(=O)c2ccc(Cl)cc2)c(NC(=O)c2ccc(Cl)cc2)c1	-30.9	2.9	0.9	-11.1	-15.0	3.5	.
